This is a sample that favours compounds with a hit; in the whole collection about 2.4% have one here.
STAT1 blocker = STAT1 signaling inhibition; NIH 3T3 STAT1-luciferase reporter, IFN-gamma, luminescence; inhibition, % at 5.5 µM; actives 0.35% (n = 200,000); AID 920;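 active = inhibition above a set limit, the mean inhibition across all tested compounds plus 3 SD, cut at about 34% in these data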;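 note: 0% = IFN-gamma with DMSO and 100% = IFN-gamma with 300 µM nifuroxazide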
MT stabilizer = microtubule stabilization, imaging screen; AID 2205; % tubulin-high responders, % at 10 µM; HeLa tubulin immunostaining HCS, 24 h; share of cells brighter than vehicle mean+2SD; actives 0.83% (n = 200,000);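 active = plate Z-score above 3 for both tubulin-high and condensed-nucleus cell shares, with cell loss under 80%, at 10 µM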;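 note: anti alpha tubulin signal scored within the nucleus-defined area of each cell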
bCat nuc transl = beta-catenin nuclear translocation modulation | AID 1665 | actives 0.3% (n = 190,000) | nuclear translocation activity, % at 5 µM | HeLa beta-catenin nuclear translocation, immunofluorescence imaging;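 active = nuclear translocation activity above 50% at 5 µM, with a well cell count of 50 or more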;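 note: per-cell ratio of nuclear to cytoplasmic median beta-catenin stain intensity; plate controls were DMSO negative control for no effect and GSK-3 inhibitor IX positive control for full effect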
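test system = HeLa cells, endogenous beta-catenin | dosing = single 5 µM dose plus 0.02–20 µM confirmation series | times = compound treatment 24 h, 37°C, 5% CO2 | technique = beta-catenin immunofluorescence imaging with DAPI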
STAT3 activator = increases IL-6 driven STAT3 reporter signal. actives 0.91% (n = 190,000). U3A cells, IL-6 STAT3-luciferase reporter, luminescence; 100% = signal with IL-6 EC80 alone. activation (% of control), % at 5.6 µM. AID 871;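 active = activation above the screen-wide mean of compound activation plus 3 SD, cut at about 130% in these data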;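 note: 0% = background luminescence of wells with medium and substrate only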
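Test system: Human STAT1-deficient U3A cells with stable STAT3-luciferase reporter | Also added: Interleukin-6, 33 ng/mL | Timing: Compound pre-incubation 1 h before IL-6, then 6 h stimulation at 37 °C | Technique: Luciferase reporter luminescence | Read-out: Percent of IL-6-only median luminescence | Benchmarks: IL-6-only wells as 100% reference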
STAT3 blocker = STAT3 signaling inhibition; actives 0.89% (n = 190,000); AID 862; inhibition, % at 5.5 µM; U3A cells, IL-6 STAT3-luciferase reporter, luminescence; host cell line lacks STAT1;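 active = inhibition above the mean inhibition across all screened compounds plus 3 SD, cut at about 44% in these data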;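 note: 0% = DMSO only wells and 100% = 100 µM nifuroxazide control wells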
* hit, by the source's call; . = no result given.

SMILES | STAT1 blocker | MT stabilizer | bCat nuc transl | STAT3 activator | STAT3 blocker
CCOC(=O)N/N=C/c1cc(C)n(-c2cccc3ccccc23)c1C | 9 | 21* | 9 | 101 | 1
Cc1cccc(-c2noc(-c3ccc4c(c3)OCO4)n2)c1 | 16 | 4 | 0 | 43 | 69*
COc1ccc2[nH]c(=O)c(CN(C)C(=O)c3ccncc3)cc2c1 | 0 | 2 | -5 | 103 | 4
O=c1oc2ccccc2cc1N1CCOCC1 | -7 | 5 | 0 | 97 | 3
Nc1ccc(-c2nc3ccc(C(=O)O)cc3s2)cc1 | 89* | 7 | 0 | 10 | 104*
COc1ccc(Nc2nc(C)nc3sc4c(c23)CCC4)cc1O | -1 | 21* | 2 | 86 | 23
S=C1NC2(CCCCCC2)N=C1c1ccccc1 | -10 | 2 | 0 | 106 | 2
O=C(Nc1ccnc(=O)[nH]1)c1sc2ccccc2c1Cl | . | . | -2 | . | .
Cc1ccsc1/C=N/Nc1nc2ccccc2s1 | -82 | 2 | -2 | 144* | -59
Cc1c(CCC(=O)O)c(=O)oc2cc3occ(-c4ccc(F)cc4)c3cc12 | 7 | 3 | -1 | 127 | -26
C=CCn1ccc(=NC=C(C#N)C#N)c2ccccc21 | . | . | 0 | . | .
O=C(NCC1CCCO1)c1ccc(CNS(=O)(=O)c2cccc(Cl)c2)cc1 (stereo unspecified) | -3 | 3 | 1 | 99 | 8
CCN(CC)S(=O)(=O)c1ccc2nc(CCl)[nH]c2c1 | 4 | 3 | -1 | 97 | 12
Cc1ccc(NC(=O)c2snc3ccc(Cl)cc23)cc1C | -34 | 2 | 0 | 116 | -14
COc1ccc(CC(=O)OCC(=O)NCc2ccccc2Cl)cc1OC | -4 | 3 | 2 | 102 | 3
O=C(OCc1nc2ccccc2s1)c1cccs1 | -40 | 3 | -1 | 151* | -57
COc1ccc(-c2c(-c3ccc(O)cc3O)n[nH]c2C)cc1OC | -3 | 35* | . | 100 | -3
Oc1ccc(-c2n[nH]c(C(F)(F)F)c2-c2ccccc2)c(O)c1 | 41* | 1 | 2 | 40 | 72*
Cc1sc2ncnc(SCC(=O)Nc3nc(-c4ccc(F)c(F)c4)cs3)c2c1C | 7 | 2 | 0 | 101 | 5
Cc1cc(/C=N/NC(=O)c2cccc(F)c2)c(C)n1-c1ccccc1 | -9 | 16* | 9 | 69 | 40
CCOC(=O)c1cnn(-c2ncnc3c2cnn3Cc2ccccc2)c1N | 3 | 2 | . | 87 | 18
COc1ccccc1C1OC2=C(Nc3ccc([N+](=O)[O-])cc3N2)C1=O (stereo unspecified) | . | . | -4 | . | .
Cc1cc(C(=O)CSc2nnnn2-c2ccccc2)c(C)n1-c1ccc2c(c1)OCO2 | 6 | 3 | 2 | 107 | -8
Cn1c(CC2C(=O)Nc3ccc(Br)cc32)nc2ccccc2c1=O (stereo unspecified) | 14 | 3 | 0 | 133* | -36
COc1cc(/C=N/NC(=O)c2nc(-c3ccccc3)n(-c3ccccc3)n2)ccc1O | -3 | 3 | -1 | 105 | -4
SMILES | STAT1 blocker | MT stabilizer | bCat nuc transl | STAT3 activator | STAT3 blocker
CCOc1ccc(-c2cc(C(=O)N3CCN(c4ccccn4)CC3)c3ccccc3n2)cc1 | -17 | 24* | . | 107 | -3
Oc1ccc(-c2cccc(-c3ccc(O)cc3)n2)cc1 | -14 | 4 | -1 | 89 | 14
Cc1ccc(C(=O)c2cc([N+](=O)[O-])ccc2N2CCOCC2)c(C)c1 | -6 | 6 | 135* | 120 | -18
O=C1c2ccccc2C(=O)C1c1ccnc2ccccc12 | 43* | 4 | . | 53 | 58*
COCCOC(=O)c1[nH]c2c(c1C)C(=O)CC(c1ccccc1)C2 (stereo unspecified) | -14 | 25* | 95* | 110 | -8
CCCc1cc(C(=O)N/N=C/c2ccc(CC)s2)c2ccccc2n1 | -2 | 34* | . | 108 | 0
C=CCOC(=O)c1[nH]c2c(c1C)C(=O)CC(c1cc(OC)c(OC)c(OC)c1)C2 (stereo unspecified) | 42* | 3 | 5 | 63 | 46*
Cc1cccc2nc(CSc3nnc(N)s3)cn12 | -7 | 1 | 0 | 99 | 7
Cc1nn(-c2ccccc2)c(C)c1/C=N/NC(=O)c1cc(-c2ccc(Cl)s2)[nH]n1 | -3 | 16* | 119* | 105 | 2

Bioassay records as filed in PubChem.
